Measured values taken from publication PMC7935786 (Cancer Science, 2021).
Several values for one entry are separate records, joined by “and”; a condition that tells them apart may be missing. Identical values can stand only once. Entries after “also recorded” stand apart in the source; their conditions may differ.

Tests used:
[1] = Phase I study: plasma and urine pharmacokinetics; format: in vivo, human; conditions: for R ss: AUC(0-12h) on cycle 1 day 15/AUC(0-inf) on cycle 0 day 1; for t max: median (minimum, maximum)
[2] = tested on: refractory B‐NHL and advanced solid tumors; conditions: study outside of Japan; cited from earlier work
[3] = tested on: Japanese patients with relapsed or refractory B‐NHL; assay: Phase I study: safety, adverse events and DLT; format: in vivo, human
How it was run: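 Patients received 800 mg orally once in a 4-day cycle 0, then 800 mg BID in 28-day cycles; reduction to 600 then 400 mg BID permitted. AEs graded by CTCAE v4.03, with hematology, chemistry, urinalysis, vital signs, 12-lead ECG and LVEF by echo/MUGA. DLT assessed over cycles 0–1 in patients completing both with ≥75% cycle-1 compliance, or having DLT. Safety set: ≥1 dose.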

[4] = tested on: relapsed or refractory B‐cell lymphoma; assay: Phase I study: antitumor activity, Lugano Classification; format: in vivo, human
How it was run: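 Oral dosing: 800 mg single dose in 4-day cycle 0, then 800 mg BID in 28-day cycles. Response assessed by CT per Lugano Classification. Bone marrow aspiration or biopsy if screening was positive or unconfirmed, to confirm CR, or when clinically indicated. Best overall response summarized overall and by DLBCL or FL in patients receiving ≥1 dose. ORR given with two-sided Clopper-Pearson exact 95% CIs.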

[5] = tested on: CYP3A4; conditions: ref Unpublished data in Eisai, cited from earlier work
[6] = cited from earlier work
[7] = seven treated patients, investigator assessment

## CCN(c1cc(-c2ccc(CN3CCOCC3)cc2)cc(C(=O)NCc2c(C)cc(C)[nH]c2=O)c1C)C1CCOCC1 [Tazemetostat]
[1]; 800 mg oral
  absorption after oral administration: rapidly absorbed
[1]; mean (SD)
  R ss: 0.849 (0.277)
[1]; mean (SD), listed as tazemetostat
  R ss: 0.849
[1]; both after C0D1 and C1D15 dosing
  mean urinary excretion of tazemetostat: less than 3%
[1]; human, plasma, oral, 800 mg
  Vd/F: 1910 L
[1]; human, plasma, oral, 800 mg BID, AUC(0‐ t ), plasma, after multiple doses, Cycle 1 day 15, last sampling time point 12 h, mean (SD), N = 7
  AUC: 4490 ng·h/mL
[1]; human, plasma, oral, 800 mg BID, t max, plasma, after multiple doses, Cycle 1 day 15, N = 7
  t max: ~1 h
[1]; human, plasma, oral, 800 mg, AUC(0‐12 h), plasma, after single dose, Cycle 0 day 1, mean (SD), N = 7
  AUC: 4700 ng·h/mL
[1]; human, plasma, oral, 800 mg, AUC(0‐ t ), plasma, after single dose, Cycle 0 day 1, last sampling time point 72 h, mean (SD), N = 7
  AUC: 5990 ng·h/mL
[1]; human, plasma, oral, 800 mg, AUC(0‐inf), plasma, after single dose, Cycle 0 day 1, mean (SD), N = 7
  AUC: 6030 ng·h/mL
[1]; human, plasma, oral, 800 mg, t max, plasma, after single dose, Cycle 0 day 1, N = 7
  t max: ~2 h
[1]; human, plasma, po, 800 mg
  Cmax: 1150 ng/mL
[1]; plasma, after multiple doses 800 mg BID, Cycle 1 day 15, mean (SD), N = 7
  C ss,min: 95.1 (37.7) ng/mL
[1]; plasma, after multiple doses, Cycle 1 day 15, N = 7
  t max: 1.05 (0.88, 2.03) h
[1]; plasma, after single dose, Cycle 0 day 1, N = 7
  t max: 1.97 (0.95, 4.08) h
[2]
  recommended dose: 800 mg BID
[3]; 800 mg BID, n = 7
  Anemia, all TEAEs, Grade ≥3: 1 (14.3) patients (%)
  Anemia, all TEAEs, all grades: 2 (28.6) patients (%)
  Anemia, treatment‐related TEAEs, Grade ≥3: 1 (14.3) patients (%)
  Anemia, treatment‐related TEAEs, all grades: 2 (28.6) patients (%)
  Blood creatinine increased, all TEAEs, Grade ≥3: 0 (0.0) patients (%)
  Blood creatinine increased, all TEAEs, all grades: 2 (28.6) patients (%)
  Blood creatinine increased, treatment‐related TEAEs, Grade ≥3: 0 (0.0) patients (%)
  Blood creatinine increased, treatment‐related TEAEs, all grades: 1 (14.3) patients (%)
  Constipation, all TEAEs, Grade ≥3: 0 (0.0) patients (%)
  Constipation, all TEAEs, all grades: 3 (42.9) patients (%)
  Constipation, treatment‐related TEAEs, Grade ≥3: 0 (0.0) patients (%)
  Constipation, treatment‐related TEAEs, all grades: 1 (14.3) patients (%)
  Dry eye, all TEAEs, Grade ≥3: 0 (0.0) patients (%)
  Dry eye, all TEAEs, all grades: 2 (28.6) patients (%)
  Dry eye, treatment‐related TEAEs, Grade ≥3: 0 (0.0) patients (%)
  Dry eye, treatment‐related TEAEs, all grades: 0 (0.0) patients (%)
  Dry skin, all TEAEs, Grade ≥3: 0 (0.0) patients (%)
  Dry skin, all TEAEs, all grades: 2 (28.6) patients (%)
  Dry skin, treatment‐related TEAEs, Grade ≥3: 0 (0.0) patients (%)
  Dry skin, treatment‐related TEAEs, all grades: 2 (28.6) patients (%)
  Dysgeusia, all TEAEs, Grade ≥3: 0 (0.0) patients (%)
  Dysgeusia, all TEAEs, all grades: 3 (42.9) patients (%)
  Dysgeusia, treatment‐related TEAEs, Grade ≥3: 0 (0.0) patients (%)
  Dysgeusia, treatment‐related TEAEs, all grades: 3 (42.9) patients (%)
  Fatigue, all TEAEs, Grade ≥3: 1 (14.3) patients (%)
  Fatigue, all TEAEs, all grades: 2 (28.6) patients (%)
  Fatigue, treatment‐related TEAEs, Grade ≥3: 1 (14.3) patients (%)
  Fatigue, treatment‐related TEAEs, all grades: 2 (28.6) patients (%)
  Insomnia, all TEAEs, Grade ≥3: 0 (0.0) patients (%)
  Insomnia, all TEAEs, all grades: 2 (28.6) patients (%)
  Insomnia, treatment‐related TEAEs, Grade ≥3: 0 (0.0) patients (%)
  Insomnia, treatment‐related TEAEs, all grades: 1 (14.3) patients (%)
  Leukopenia, all TEAEs, Grade ≥3: 1 (14.3) patients (%)
  Leukopenia, all TEAEs, all grades: 2 (28.6) patients (%)
  Leukopenia, treatment‐related TEAEs, Grade ≥3: 0 (0.0) patients (%)
  Leukopenia, treatment‐related TEAEs, all grades: 1 (14.3) patients (%)
  Muscle spasms, all TEAEs, Grade ≥3: 0 (0.0) patients (%)
  Muscle spasms, all TEAEs, all grades: 2 (28.6) patients (%)
  Muscle spasms, treatment‐related TEAEs, Grade ≥3: 0 (0.0) patients (%)
  Muscle spasms, treatment‐related TEAEs, all grades: 2 (28.6) patients (%)
  Nasopharyngitis, all TEAEs, Grade ≥3: 0 (0.0) patients (%)
  Nasopharyngitis, all TEAEs, all grades: 5 (71.4) patients (%)
  Nasopharyngitis, treatment‐related TEAEs, Grade ≥3: 0 (0.0) patients (%)
  Nasopharyngitis, treatment‐related TEAEs, all grades: 0 (0.0) patients (%)
  Neutropenia, all TEAEs, Grade ≥3: 1 (14.3) patients (%)
  Neutropenia, all TEAEs, all grades: 2 (28.6) patients (%)
  Neutropenia, treatment‐related TEAEs, Grade ≥3: 0 (0.0) patients (%)
  Neutropenia, treatment‐related TEAEs, all grades: 1 (14.3) patients (%)
  Rash, all TEAEs, Grade ≥3: 0 (0.0) patients (%)
  Rash, all TEAEs, all grades: 2 (28.6) patients (%)
  Rash, treatment‐related TEAEs, Grade ≥3: 0 (0.0) patients (%)
  Rash, treatment‐related TEAEs, all grades: 2 (28.6) patients (%)
  Stomatitis, all TEAEs, Grade ≥3: 0 (0.0) patients (%)
  Stomatitis, all TEAEs, all grades: 2 (28.6) patients (%)
  Stomatitis, treatment‐related TEAEs, Grade ≥3: 0 (0.0) patients (%)
  Stomatitis, treatment‐related TEAEs, all grades: 2 (28.6) patients (%)
  Thrombocytopenia, all TEAEs, Grade ≥3: 2 (28.6) patients (%)
  Thrombocytopenia, all TEAEs, all grades: 3 (42.9) patients (%)
  Thrombocytopenia, treatment‐related TEAEs, Grade ≥3: 2 (28.6) patients (%)
  Thrombocytopenia, treatment‐related TEAEs, all grades: 3 (42.9) patients (%)
[3]; cycles 0 and 1, six evaluable patients, 800 mg BID
  dose‐limiting toxicity (DLT): No DLTs; also recorded: did not observe any DLT
[3]; n = 7
  AE anemia: 29%
  AE constipation: 42.9%
  AE dry skin: 29%
  AE dysgeusia: 42.9% and 43%
  AE fatigue: 29%
  AE leading to dose reduction: 14.3%
  AE nasopharyngitis: 71.4%
  AE rash: 29%
  AE stomatitis: 29%
  AE thrombocytopenia: 42.9% and 43%
  AEs leading to dose interruption: 57.1%
  Grade 3 AE anemia: 14.3%
  Grade 3 AE fatigue: 14.3%
  Grade 3 AE hypophosphatemia: 14.3%
  Grade 3 AE increased γ‐glutamyltransferase: 14.3%
  Grade 3 AE leukopenia: 14.3%
  Grade 3 AE lymphopenia: 14.3%
  Grade 3 AE neutropenia: 14.3%
  Grade 3 AE squamous cell carcinoma of the tongue: 14.3%
  Grade 3 AE thrombocytopenia: 28.6%
  Grade 3 or higher AEs: 57.1%
  Grade 4 AE increased levels of blood triglycerides: 14.3%
  Grade 4 AE intestinal perforation: 14.3%
  TR‐AE dysgeusia: 42.9%
  TR‐AE thrombocytopenia: 42.9%
  grade 2 peripheral neuropathy, leading to drug dose reduction: 14.3%
  patients having at least one TR‐AE: 85.7%
  patients who died or had AEs resulting in death: None
  patients who experienced at least one AE: seven
  treatment‐related serious AEs: No treatment‐related serious AEs
[3]; n = 7, intestinal perforation and squamous cell carcinoma of the tongue
  Serious AEs: 28.6%
[3]; n = 7, listed as tazemetostat
  treatment‐related serious AEs: both assessed as not related to study drug; also recorded: No treatment‐related SAEs
[3]; n = 7, section 3.2
  patients who received a reduction in the tazemetostat dose: 14.3%
[3]; one patient
  time to first dose reduction: 4.9 months
[4]; DLBCL
  responses in patients with DLBCL: one of three
[4]; DLBCL (n = 3), 800 mg BID
  Best overall response: Complete response (CR): 1 (33.3) n (%)
  Best overall response: Not evaluable: 0 (0.0) n (%)
  Best overall response: Partial response (PR): 0 (0.0) n (%)
  Best overall response: Progressive disease: 2 (66.7) n (%)
  Best overall response: Stable disease: 0 (0.0) n (%)
  Objective response rate (CR + PR): 1 (33.3) n (%)
[4]; FL
  responses in patients with FL: three of four
[4]; FL (n = 4), 800 mg BID
  Best overall response: Complete response (CR): 0 (0.0) n (%)
  Best overall response: Not evaluable: 0 (0.0) n (%)
  Best overall response: Partial response (PR): 3 (75.0) n (%)
  Best overall response: Progressive disease: 0 (0.0) n (%)
  Best overall response: Stable disease: 1 (25.0) n (%)
  Objective response rate (CR + PR): 3 (75.0) n (%)
[4]; Total (n = 7), 800 mg BID
  Best overall response: Complete response (CR): 1 (14.3) n (%)
  Best overall response: Not evaluable: 0 (0.0) n (%)
  Best overall response: Partial response (PR): 3 (42.9) n (%)
  Best overall response: Progressive disease: 2 (28.6) n (%)
  Best overall response: Stable disease: 1 (14.3) n (%)
  Objective response rate (CR + PR): 4 (57.1) n (%)
[4]; all patients (4/7), 800 mg BID
  ORR: 57.1%
[4]; n = 7
  patients who experienced a reduction of tumor burden: 85.7%
[4]; one patient with FL with gain‐of‐function mutation in EZH2, partial response
  maximum change in the sum of the product of the diameters from baseline in the target lesion: −82.3%
[4]; [7]
  CR as BOR: 14.3%
  PR as BOR: 42.9%
  progressive disease as BOR: 28.6%
  stable disease as BOR: 14.3%
[5]; in vitro
  effect on the activity of CYP3A4: induce and inhibit
[5]
  metabolizing enzyme: mainly metabolized by CYP3A4
[6]; 99 patients
  treatment‐related deaths: no treatment‐related deaths
[6]; all 99 patients
  treatment‐related grade 3 or higher AE anemia: 2%
  treatment‐related grade 3 or higher AE neutropenia: 3%
  treatment‐related grade 3 or higher AE thrombocytopenia: 3%
[6]; four of 99 patients
  Treatment‐related SAEs: 4%
